Where no end group is shown, it is not given here.
Tests used:
[1] = test system: Staphylococcus aureus (S. aureus) (NCTC 10788); assay: MIC/MBC determination; type: cell-based; details: 37 °C, 20 h; for MBC: 10 µl from MIC wells on MHA, no colony growth; for MIC: MHB, 5 × 10^5 CFU/ml, read at 550 nm
In short: (§1)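 Bacteria grown overnight at 37 °C in MHB and diluted to 5 × 10^5 CFU/ml. Peptide stocks in PBS, two-fold from 51200 µM to 100 µM, added 1 µl per 99 µl suspension. Norfloxacin (20 mg/l) was the positive control. After 20 h at 37 °C, OD 550 nm read; MIC = no apparent growth. For MBC, 10 µl from MIC and higher wells spotted on MHA, 37 °C 20 h; lowest without colonies.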

[2] = test system: Escherichia coli (E. coli) (ATCC 8739); assay: MIC/MBC determination; type: cell-based; details: 37 °C, 20 h; for MBC: 10 µl from MIC wells on MHA, no colony growth; for MIC: MHB, 5 × 10^5 CFU/ml, read at 550 nm
In short: as §1

[3] = test system: MRSA (NCTC 12493); assay: MIC/MBC determination; type: cell-based, Methicillin-resistant Staphylococcus aureus; details: 37 °C, 20 h; for MBC: 10 µl from MIC wells on MHA, no colony growth; for MIC: MHB, 5 × 10^5 CFU/ml, read at 550 nm
In short: as §1

[4] = test system: Klebsiella pneumoniae (K. pneumoniae) (ATCC 43816); assay: MIC/MBC determination; type: cell-based; details: 37 °C, 20 h; for MBC: 10 µl from MIC wells on MHA, no colony growth; for MIC: MHB, 5 × 10^5 CFU/ml, read at 550 nm
In short: as §1

[5] = test system: Enterococcus faecium (E. faecium) (NTCC-12697); assay: MIC/MBC determination; type: cell-based; details: 37 °C, 20 h; for MBC: 10 µl from MIC wells on MHA, no colony growth; for MIC: MHB, 5 × 10^5 CFU/ml, read at 550 nm
In short: as §1

[6] = test system: Pseudomonas aeruginosa (P. aeruginosa) (ATCC 9027); assay: MIC/MBC determination; type: cell-based; details: 37 °C, 20 h; for MBC: 10 µl from MIC wells on MHA, no colony growth; for MIC: MHB, 5 × 10^5 CFU/ml, read at 550 nm
In short: as §1

[7] = test system: MRSA (BO38 V1S1 A); assay: MIC/MBC determination; type: cell-based, Methicillin-resistant Staphylococcus aureus; details: 37 °C, 20 h; for MBC: 10 µl from MIC wells on MHA, no colony growth; for MIC: MHB, 5 × 10^5 CFU/ml, read at 550 nm
In short: as §1

[8] = test system: MRSA (BO42 V2E1 A); assay: MIC/MBC determination; type: cell-based, Methicillin-resistant Staphylococcus aureus; details: 37 °C, 20 h; for MBC: 10 µl from MIC wells on MHA, no colony growth; for MIC: MHB, 5 × 10^5 CFU/ml, read at 550 nm
In short: as §1

[9] = test system: MRSA (ATCC BAA 1707); assay: MIC/MBC determination; type: cell-based, Methicillin-resistant Staphylococcus aureus; details: 37 °C, 20 h; for MBC: 10 µl from MIC wells on MHA, no colony growth; for MIC: MHB, 5 × 10^5 CFU/ml, read at 550 nm
In short: as §1

[10] = test system: S. aureus (NCTC 10788); assay: Condition sensitivity assay; type: cell-based, Staphylococcus aureus
[11] = test system: MRSA (NCTC 12493); assay: Condition sensitivity assay; type: cell-based, Methicillin-resistant Staphylococcus aureus
[12] = test system: human keratinocyte cell line HaCaT; assay: Lactate dehydrogenase; type: cell-based; details: HaCaT cells, 100 μM peptide, 24 h, compared to the positive control
In short: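 Peptide added at 100 µM to 1 µM for 24 h. Lysis buffer gave maximum LDH; after 45 min, supernatant reacted 30 min dark at room temperature, then stopped. Absorbance read at 490 and 680 nm. Release expressed as percent of 1% Triton X-100, PBS negative; nine replicates from three experiments, mean ± SEM.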

| Substance | MBC [1] [µM] | MIC [1] [µM] | MBC [2] [µM] | MIC [2] [µM] | MBC [3] [µM] | MIC [3] [µM] | MBC [4] [µM] | MIC [4] [µM] | MBC [5] [µM] | MIC [5] [µM] | MBC [6] [µM] | MIC [6] [µM] | MBC [7] [µM] | MIC [7] [µM] | MBC [8] [µM] | MIC [8] [µM] | MBC [9] [µM] | MIC [9] [µM] | MIC ([10]; MHB with 6 μM NH4Cl) [µM] | MIC ([10]; MHB with 1 mM MgCl2) [µM] | further results |
| --- | --- | --- | --- | --- | --- | --- | --- | --- | --- | --- | --- | --- | --- | --- | --- | --- | --- | --- | --- | --- | --- |
| GVIFNALK-NH2 [GV8] | > 512 | > 512 | > 512 | > 512 | > 512 | > 512 | > 512 | > 512 | > 512 | > 512 | > 512 | > 512 | > 512 | > 512 | > 512 | > 512 | > 512 | > 512 | – | – | – |
| GVIFNALKGVAK-NH2 [GV12] | > 512 | > 512 | > 512 | > 512 | > 512 | > 512 | > 512 | > 512 | > 512 | > 512 | > 512 | > 512 | > 512 | > 512 | > 512 | > 512 | > 512 | > 512 | – | – | – |
| GVIFNALKGVAKTVAAQLLK-NH2 [GV20] | 8 | 4 | 32 | 8 | 8 | 8 | 64 | 32 | 64 | 16 | 64 | 32 | 32 | 16 | 64 | 32 | 32 | 16 | 4 | 4 | MIC ([10]; MHB with 2.5 mM CaCl2): 4 µM; MIC ([10]; MHB with 4 mM FeCl3): 4 µM; MIC ([10]; MHB with 4.5 mM KCl): 8 µM; MIC ([10]; MHB with 8 mM ZnCl2): 4 µM; MIC ([10]; MHB with 150 mM NaCl): 4 µM; MIC ([10]; MHB with 10% horse serum): 8 µM; MIC ([10]; PBS (no added salt)): 4 µM; MIC ([11]; MHB with 6 μM NH4Cl): 8 µM; MIC ([11]; MHB with 1 mM MgCl2): 8 µM; MIC ([11]; MHB with 2.5 mM CaCl2): 16 µM; MIC ([11]; MHB with 4 mM FeCl3): 8 µM; MIC ([11]; MHB with 4.5 mM KCl): 16 µM; MIC ([11]; MHB with 8 mM ZnCl2): 8 µM; MIC ([11]; MHB with 150 mM NaCl): 8 µM; MIC ([11]; MHB with 10% horse serum): 16 µM; MIC ([11]; PBS (no added salt)): 8 µM |
| GVIFNALKGVAKTVAAQLLKK-NH2 [GV21] | 4 | 2 | 8 | 4 | 4 | 4 | 16 | 16 | 8 | 4 | 16 | 16 | 8 | 8 | 16 | 8 | 8 | 4 | 2 | 2 | LDH release rate (maximum) [12]: 22.36%; MIC ([10]; MHB with 2.5 mM CaCl2): 2 µM; MIC ([10]; MHB with 4 mM FeCl3): 2 µM; MIC ([10]; MHB with 4.5 mM KCl): 2 µM; MIC ([10]; MHB with 8 mM ZnCl2): 2 µM; MIC ([10]; MHB with 150 mM NaCl): 2 µM; MIC ([10]; MHB with 10% horse serum): 2 µM; MIC ([10]; PBS (no added salt)): 2 µM; MIC ([11]; MHB with 6 μM NH4Cl): 4 µM; MIC ([11]; MHB with 1 mM MgCl2): 4 µM; MIC ([11]; MHB with 2.5 mM CaCl2): 4 µM; MIC ([11]; MHB with 4 mM FeCl3): 4 µM; MIC ([11]; MHB with 4.5 mM KCl): 4 µM; MIC ([11]; MHB with 8 mM ZnCl2): 4 µM; MIC ([11]; MHB with 150 mM NaCl): 4 µM; MIC ([11]; MHB with 10% horse serum): 4 µM; MIC ([11]; PBS (no added salt)): 4 µM |
| GVIFNALKGVAKTVAAQLLKKAR-NH2 [GV23] | 16 | 2 | 8 | 4 | 2 | 2 | 64 | 32 | 16 | 16 | 16 | 16 | 8 | 2 | 8 | 8 | 8 | 8 | 2 | 2 | MIC ([10]; MHB with 2.5 mM CaCl2): 2 µM; MIC ([10]; MHB with 4 mM FeCl3): 2 µM; MIC ([10]; MHB with 4.5 mM KCl): 2 µM; MIC ([10]; MHB with 8 mM ZnCl2): 2 µM; MIC ([10]; MHB with 150 mM NaCl): 2 µM; MIC ([10]; MHB with 10% horse serum): 2 µM; MIC ([10]; PBS (no added salt)): 2 µM; MIC ([11]; MHB with 6 μM NH4Cl): 4 µM; MIC ([11]; MHB with 1 mM MgCl2): 4 µM; MIC ([11]; MHB with 2.5 mM CaCl2): 2 µM; MIC ([11]; MHB with 4 mM FeCl3): 2 µM; MIC ([11]; MHB with 4.5 mM KCl): 2 µM; MIC ([11]; MHB with 8 mM ZnCl2): 2 µM; MIC ([11]; MHB with 150 mM NaCl): 2 µM; MIC ([11]; MHB with 10% horse serum): 2 µM; MIC ([11]; PBS (no added salt)): 2 µM |
| TVAAQLLKKAR-NH2 [GV11] | > 512 | > 512 | > 512 | > 512 | > 512 | > 512 | > 512 | > 512 | > 512 | > 512 | > 512 | > 512 | > 512 | > 512 | > 512 | > 512 | > 512 | > 512 | – | – | – |
